Bioassay records: PubChem, Broad Institute
Only some compounds are listed: those with a hit (about 2.9% of all), similar ones and a draw of the others.
PGC1a acetyl inh – inhibitors of PGC1a acetylation signal, primary screen, cell-based, U2OS, AlphaScreen, inhibitor mode. AlphaScreen anti-acetyl-lysine; with virally co-expressed GCN5 acetyltransferase. inhibition, % at 15.6 µM. 350,000 tested, 0.17% active;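 active means every replicate shows inhibition of at least 40%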
Statin myotox sup – suppressors of statin myotoxicity in C2C12 myotubes, primary screen, cell-based, single point, plate reader; C2C12 myotubes + simvastatin, ATP luminescence, 48 h; scaled: DMSO 0, geranylgeraniol control 100; 330,000 tested, 0.78% active; rescue of ATP level, % at 7.49 µM;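 active means mean ATP rescue above about 67%, or every replicate alone reaching that limit, limit read from the data, passing the limit was not always enough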;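 further: myotubes were challenged with 10 µM simvastatin during compound exposure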
SIRT5 block – SIRT5 desuccinylase inhibitors, primary screen, biochemical, fluorescence imaging, single point, set 5. NAD-dependent protein deacylase sirtuin-5, mitochondrial (Homo sapiens), Q9NXA8. AID 652115, 2013. 330,000 tested, 1.1% active. Purified SirT5, succinyl-peptide AMC, trypsin-coupled fluorescence. inhibition, % at 15 µM; in the data active means inhibition above about 15%
Target sequence (Q9NXA8 whole entry, looked up): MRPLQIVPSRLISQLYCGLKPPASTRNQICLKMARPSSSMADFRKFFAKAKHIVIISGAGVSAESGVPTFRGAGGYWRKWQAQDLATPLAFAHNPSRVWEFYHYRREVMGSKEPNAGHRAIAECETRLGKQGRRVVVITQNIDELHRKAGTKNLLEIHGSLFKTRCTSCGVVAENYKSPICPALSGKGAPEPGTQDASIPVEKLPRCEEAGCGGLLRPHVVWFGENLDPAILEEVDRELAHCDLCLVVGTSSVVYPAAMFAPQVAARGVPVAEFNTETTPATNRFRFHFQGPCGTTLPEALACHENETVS
S100A4 MyoIIA – inhibitors of S100A4-myosin IIA peptide binding, primary screen, biochemical, fluorescence polarization, TAMRA-MyoIIA peptide | inhibition, % at 10.7 µM | AID 652163, 2013 | 360,000 tested, 0.14% active | Protein S100-A4 (Homo sapiens), P26447;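 active means mean inhibition of at least 70% across replicates, with every replicate also reaching that level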
Target sequence (P26447 whole entry, looked up): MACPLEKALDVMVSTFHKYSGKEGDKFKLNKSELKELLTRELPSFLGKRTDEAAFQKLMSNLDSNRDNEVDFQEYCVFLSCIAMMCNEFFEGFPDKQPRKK
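Test system: S100A4 monomer protein. Medium: HEPES buffer with Ca2+, pH 7.2. Reagent: fluorescent myosin IIA peptide, 5 nM. Compound dosing: single-point compound testing. Timing: 5 min between mix addition and reading. Benchmarks: DMSO neutral and TFP positive wells.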
DENV2 CPE rescue – inhibitors of DENV2 cytopathic effect, primary screen, cell-based, plate reader, single concentration; DENV2-infected cells, cytopathic effect rescue; CPE inhibition, % at 9.99 µM; 350,000 tested, 1.7% active; AID 651640, 2012; in the data active means CPE inhibition above about 20%, passing the limit was not always enough; tested in BHK-21 cells
Large screens that a line does not name were inactive; ! = not confirmed by another sample.

COc1ccccc1CN1[C@H](CO)[C@H]2c3ccccc3N(C(=O)c3ccncc3)C[C@H]21	DENV2 CPE rescue 95.2
CCOC(=O)CNc1c(-c2ccccc2)nc2ccc(Cl)cn12	Statin myotox sup 98 (no result: SIRT5 block, S100A4 MyoIIA, DENV2 CPE rescue)
COc1ccc(NC(=O)Nc2ccc3c(c2)C(=O)N([C@H](C)CO)C[C@H](C)[C@@H](CN(C)S(=O)(=O)c2ccc(OC)cc2)O3)cc1	DENV2 CPE rescue 26!
CN1C(=O)c2cc(NC(=O)Cc3cccs3)ccc2OC[C@H]2O[C@@H](CC(=O)NCc3ccc(-c4ccccc4)cc3)CC[C@H]21	Statin myotox sup 72.1
CC(C)Oc1ccc(C(=O)OC(C)C(=O)NC2CCCCC2C)cc1 (stereo unspecified)	none
Cc1ccc(S(=O)(=O)N(C)C)cc1NC(=O)[C@H](Cc1ccccc1)N1C(=O)c2ccccc2C1=O	DENV2 CPE rescue 42 (no result: PGC1a acetyl inh, Statin myotox sup, SIRT5 block)
O=C(O)C1Nc2ccc(Br)cc2C2C=CCC12 (stereo unspecified)	none (no result: SIRT5 block, S100A4 MyoIIA, DENV2 CPE rescue)
Cc1cccc2cc(COC(=O)c3ccccc3)c(=O)[nH]c12	none (no result: SIRT5 block, S100A4 MyoIIA, DENV2 CPE rescue)
CC(C)CC#Cc1ccc2c(c1)O[C@H](CN(C)C(=O)c1ccccn1)[C@H](C)CN([C@H](C)CO)S2(=O)=O	none
CCC(=O)Nc1ccc2c(c1)OC[C@@H](C)N(Cc1cccnc1)C[C@H](C)[C@@H](OC)CN(C)C2=O	DENV2 CPE rescue 47.7
CCCC(=O)Nc1ccc2c(c1)C(=O)N(C)C[C@H](OC)[C@@H](C)CN(Cc1ccc(-c3ccccn3)cc1)[C@@H](C)CO2	none (no result: SIRT5 block)
Cc1ccc2sc(N3CCN(C(=O)c4ccc([N+](=O)[O-])o4)CC3)nc2c1C	Statin myotox sup 85.0
CCCC(=O)Nc1ccc2c(c1)C(=O)N(C)C[C@@H](OC)[C@H](C)CN(C(=O)c1ccccn1)[C@H](C)CO2	none
C[C@H]1CN([C@@H](C)CO)C(=O)Cc2cc(NS(=O)(=O)c3ccc(F)cc3)ccc2O[C@H]1CN(C)C(=O)NC1CCCCC1	none
CN1[C@@H]2c3ccc(-c4cccnc4)c(=O)n3C[C@H]1[C@H](CO)[C@H]2C(=O)NCCc1ccccc1	none (no result: PGC1a acetyl inh, SIRT5 block, S100A4 MyoIIA, DENV2 CPE rescue)
CCCNC(=O)[C@H]1[C@H](CO)[C@H]2Cn3c(ccc(-c4ccccc4)c3=O)[C@H]2N1C(=O)c1ccccc1F	DENV2 CPE rescue inconclusive (no result: PGC1a acetyl inh)
C[C@H](O)C#Cc1ccc([C@H]2[C@H](CO)N3CCCCN(C(=O)c4cccc(F)c4)C[C@@H]23)cc1	none
COc1ccc(NC(=O)Nc2ccc3c(c2)C(=O)N([C@H](C)CO)C[C@H](C)[C@@H](CN(C)S(C)(=O)=O)O3)cc1	DENV2 CPE rescue 26!
COCC(=O)Nc1ccc2c(c1)[C@@H]1C[C@@H](CC(=O)NCc3ccccn3)O[C@@H](CO)[C@@H]1O2	none
CCC(=O)Nc1ccc2c(c1)OC[C@H](C)NC[C@H](C)[C@H](OC)CN(C)C2=O	DENV2 CPE rescue 20.8 (no result: PGC1a acetyl inh)
O=C(Nc1ccc(S(=O)(=O)N2CCCCC2)cc1)c1ccco1	none
COc1cccc(NC(=O)CC2Oc3ccccc3NC2=O)c1 (stereo unspecified)	none
C[C@@H](NC(=O)C[C@H]1C=C[C@H](NC(=O)C2CC2)[C@@H](CO)O1)c1ccccc1	SIRT5 block 17
COc1ccccc1CN1[C@@H]2CN(C(=O)c3ccncc3)c3ccccc3[C@@H]2[C@@H]1CO	none
c1coc(-c2nnc(-c3ccco3)nn2)c1	SIRT5 block 18 (no result: PGC1a acetyl inh)
O=C(C[C@H]1CC[C@H]2NC[C@H](O)COC[C@@H]2O1)NCCN1CCCCC1	S100A4 MyoIIA 115.2
C[C@@H]1CN([C@@H](C)CO)C(=O)c2c(c3ccccc3n2C)-c2ccccc2CO[C@H]1CN(C)S(=O)(=O)c1ccc(Cl)cc1	none (no result: Statin myotox sup)
O=C(NCCCN1CCOCC1)C1CCC(=O)N1CCc1ccccc1 (stereo unspecified)	DENV2 CPE rescue 29
